ChEMBL document CHEMBL1127640, “Synthesis and evaluation of 7 alpha-iodo-5 alpha-dihydrotestosterone as a potential radioligand for androgen receptor” (J Med Chem, 1994)

Key:
[1] = target: T1, Progesterone receptor (Homo sapiens) (UniProt P06401); assay: Relative binding affinity for progesterone receptor in MCF-7 cell cytosol extract
T1 sequence (whole entry): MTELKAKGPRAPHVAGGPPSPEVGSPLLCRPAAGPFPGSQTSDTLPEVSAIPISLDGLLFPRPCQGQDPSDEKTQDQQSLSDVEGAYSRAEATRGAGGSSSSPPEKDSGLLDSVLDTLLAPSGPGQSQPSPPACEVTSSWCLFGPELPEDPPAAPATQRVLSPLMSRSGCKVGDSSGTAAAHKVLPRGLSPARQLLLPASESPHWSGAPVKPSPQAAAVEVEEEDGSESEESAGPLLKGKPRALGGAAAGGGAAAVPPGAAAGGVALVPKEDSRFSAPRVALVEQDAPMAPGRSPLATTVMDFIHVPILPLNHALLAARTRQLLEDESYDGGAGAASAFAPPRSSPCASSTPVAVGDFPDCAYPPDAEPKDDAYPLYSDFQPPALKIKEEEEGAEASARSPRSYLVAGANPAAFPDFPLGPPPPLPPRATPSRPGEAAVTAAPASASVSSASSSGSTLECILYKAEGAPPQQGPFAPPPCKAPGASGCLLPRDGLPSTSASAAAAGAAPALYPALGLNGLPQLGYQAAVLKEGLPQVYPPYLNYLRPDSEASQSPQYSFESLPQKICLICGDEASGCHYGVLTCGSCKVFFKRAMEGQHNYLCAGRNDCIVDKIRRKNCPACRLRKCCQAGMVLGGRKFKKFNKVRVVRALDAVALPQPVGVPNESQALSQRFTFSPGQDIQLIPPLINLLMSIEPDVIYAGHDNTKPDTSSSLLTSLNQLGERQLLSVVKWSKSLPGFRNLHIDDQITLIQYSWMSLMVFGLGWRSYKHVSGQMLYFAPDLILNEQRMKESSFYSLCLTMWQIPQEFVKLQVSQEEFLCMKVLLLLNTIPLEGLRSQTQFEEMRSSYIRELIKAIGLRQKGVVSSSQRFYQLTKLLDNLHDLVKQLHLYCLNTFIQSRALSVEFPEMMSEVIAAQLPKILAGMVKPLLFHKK

Rattus norvegicus = organism: Rattus norvegicus; assay: Relative binding affinity for progesterone receptor in rat uterine cytosol extract; conditions: Uterus
Summary of the method: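 Tissue homogenized in molybdate-free TEGT buffer, and cytosol (105000g supernatant) used at 0.8–1.2 mg/mL protein. Incubation was 20 h at 4 °C with 1.0 nM [3H]R5020 (final) over a competitor range. Bound/free separated on Sephadex LH-20, then scintillation counting.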

## C[C@@H]1CC2=CC(=O)CCC2[C@H]2CC[C@@]3(C)[C@@H](CC[C@@]3(O)/C=C/I)[C@H]12 (some centres not stated)
[1]
  Binding: 9.84%
Rattus norvegicus
  Binding: 12.3%

## CC12CC[C@H]3[C@@H]([C@H](I)C[C@H]4CC(=O)CCC43C)[C@@H]1CCC2O (some centres not stated)
[1]
  Binding: 0.239%
Rattus norvegicus
  Binding: 1.12%

## CC(=O)[C@H]1CC[C@H]2[C@@H]3CCC4=CC(=O)CC[C@]4(C)[C@H]3CC[C@]12C
[1]
  Binding: 100%
Rattus norvegicus
  Binding: 100%

## C[C@]12CC[C@H]3[C@@H](CCC4=CC(=O)CC[C@@]43C)[C@@H]1CC[C@@H]2O
[1]
  Binding: 0.112%
Rattus norvegicus
  Binding: 1.55%

## C[C@]1(O)CC[C@H]2[C@@H]3CCC4=CC(=O)CCC4=C3C=C[C@@]21C
[1]
  Binding: 98%
Rattus norvegicus
  Binding: 142%

## C[C@]12CCC(=O)C[C@@H]1CC[C@@H]1[C@@H]2CC[C@]2(C)[C@@H](O)CC[C@@H]12
[1]
  Binding: 0.205%
Rattus norvegicus
  Binding: 1.26%
